{"source": "paper PMC7381488", "about": "(EBioMedicine, 2020)", "key": {"virus": {"system": "virus", "details": "added between 6 and 10 h after virus exposure; cited from earlier work"}, "[1]": {"test": "Drug concentrations in rectal tissues of macaques 24h after oral dosing", "format": "in vivo", "details": "for rectal tissue concentration, macaques compared with humans: p=0•43 (EVG), p=0•073 (FTC), p=1 (TFV)", "summary_of_the_method": "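Macaques received one oral gavage solution (20 mg/kg FTC, 1•5 mg/kg TAF, 30 mg/kg EVG, 30 mg/kg COBI) in 65% PEG 400/20% TPGS/15% phosphate buffer pH 8. Mucosal biopsies were taken about 5-6 cm above the anal aperture 24 h post-dose: FTC/EVG in 12 animals, TFV-DP/FTC-TP in 4. Analysis was by HPLC-MS/MS or LC-MS-MS. Median biopsy weight was 0•037 g. Comparison with humans used the Wilcoxon rank sum test.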"}, "[2]": {"details": "macaques, cited from earlier work"}, "[3]": {"format": "in vivo, rhesus macaques", "details": "30 mg/kg EVG + 30 mg/kg COBI vs 50 mg/kg EVG alone, macaques"}, "[4]": {"format": "in vivo, macaques", "summary_of_the_method": "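PEP arms were dosed by oral gavage at +2h (n=5), +6h (n=6), +24h (n=6) or +24h/+48h (n=6) after rectal SHIV162P3 exposure. Dosing and challenge recurred every two weeks for up to 8 exposures. PBMC TFV-DP and FTC-TP were measured at each subsequent challenge, 2 weeks after dosing, and reported as medians. Values below LLOQ were set to 10 fmol/10^6 cells.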"}, "[5]": {"test": "Drug concentrations in rectal tissues of humans 24h after a single tablet", "format": "in vivo", "summary_of_the_method": "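Seven HIV-negative men aged 18-49 each took one observed oral tablet (200 mg FTC/10 mg TAF/150 mg EVG/150 mg COBI). Rectal biopsies were taken 24 h later. TFV, FTC and EVG were measured by HPLC-MS/MS against a 0•5-2000 ng/mL human-plasma standard curve (LLOQ 10 ng/mL). Intracellular TFV-DP and FTC-TP were measured by LC-MS-MS. Median biopsy weight for extracellular drugs was 0•020 g.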"}, "[6]": {"test": "Intracellular TFV-DP and FTC-TP in PBMCs of macaques after a single oral dose", "format": "in vivo", "details": "for peak intracellular concentration in PBMCs: macaques n=4, 20 mg/kg FTC, 1•5 mg/kg TAF, 30 mg/kg EVG/COBI oral, at 24h, median [range]; for time of peak in PBMCs: macaques, single oral dose", "summary_of_the_method": "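Four macaques were gavaged once with FTC 20 mg/kg, TAF 1•5 mg/kg, EVG 30 mg/kg and COBI 30 mg/kg in PEG 400/TPGS/phosphate buffer vehicle. PBMCs were sampled over time and lysed in cold 80% methanol, then stored at -80C. TFV-DP and FTC-TP were measured by LC-MS-MS, with LLOQs of 100 and 500 fmol/sample respectively.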"}, "[7]": {"format": "in vivo, humans", "details": "for peak intracellular concentration in PBMCs: humans n=7, single Genvoya tablet (200 mg FTC/10 mg TAF/150 mg EVG/150 mg COBI), at 4h, median [range]; for time of peak in PBMCs: humans, single Genvoya tablet", "summary_of_the_method": "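Seven HIV-negative men took a single oral tablet (200 mg FTC/10 mg TAF/150 mg EVG/150 mg COBI), with PBMCs collected at each time point. Cells were lysed in cold 80% methanol and stored at -80C. TFV-DP and FTC-TP were quantified by LC-MS-MS, with LLOQ 100 fmol/sample for TFV-DP and 500 fmol/sample for FTC-TP.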"}}, "note": "“Also recorded” adds a separate entry of the source. Where two headings read alike, the source gives them in different places."}
{"smiles": "Cc1nnc(C(=O)NC(C)(C)c2nc(C(=O)NCc3ccc(F)cc3)c(O)c(=O)n2C)o1", "note": "[RAL, raltegravir]", "values": [{"measurement": "post-infection inhibition in culture", "setting": "virus", "value": "high post-infection inhibition"}]}
{"smiles": "C[C@H](Cn1cnc2c(N)ncnc21)OCP(=O)(O)O", "note": "[TFV, tenofovir]", "values": [{"measurement": "rectal tissue concentration, macaques compared with humans", "setting": "[1]; 24h after dosing", "value": "similar"}]}
{"smiles": "Nc1nc(=O)n([C@@H]2CS[C@H](CO)O2)cc1F", "note": "[FTC, emtricitabine]", "values": [{"measurement": "rectal tissue concentration, macaques compared with humans", "setting": "[1]; 24h after dosing", "value": "similar"}]}
{"smiles": "COc1cc2c(cc1Cc1cccc(Cl)c1F)c(=O)c(C(=O)O)cn2[C@H](CO)C(C)C", "note": "[EVG, elvitegravir]", "values": [{"measurement": "rectal tissue concentration, macaques compared with humans", "setting": "[1]; 24h after dosing", "value": "similar"}, {"measurement": "plasma AUC0-24h of EVG without a booster", "setting": "[2]; 50 mg/kg EVG oral, no COBI", "value": 4000, "unit": "ngxh/ml"}, {"measurement": "plasma Cmax of EVG without a booster", "setting": "[2]; 50 mg/kg EVG oral, no COBI", "value": 280, "unit": "ng/mL"}, {"measurement": "time in secretions above the protein-adjusted 95% inhibition concentration", "setting": "[2]; single oral dose, rectal and vaginal secretions", "value": "> 48", "unit": "h"}, {"measurement": "EVG concentration in rectal secretions relative to plasma", "setting": "[2]; single oral dose", "value": 694, "unit": "fold"}, {"measurement": "EVG concentration in vaginal secretions relative to plasma", "setting": "[2]; single oral dose", "value": 114, "unit": "fold"}, {"measurement": "increase of plasma Cmax and AUC0-24h by co-administration of COBI", "setting": "[3]", "value": "about 4 fold"}]}
{"smiles": "Nc1nc(=O)n([C@@H]2CS[C@H](COP(=O)(O)OP(=O)(O)OP(=O)(O)O)O2)cc1F", "note": "[FTC-TP]", "values": [{"measurement": "residual level in PBMCs at the time of virus challenges", "setting": "[4]; PEP arms", "value": "did not detect any residual FTC-TP"}, {"measurement": "detection in rectal tissue", "setting": "[1]; macaques, 24h after dosing", "value": "mostly undetectable"}, {"measurement": "detection in rectal tissue", "setting": "[5]; 24h after dosing", "value": "mostly undetectable"}, {"measurement": "peak intracellular concentration in PBMCs", "setting": "[6]", "value": "1737 [1153–3523] fmols/10^6 cells"}, {"measurement": "time of peak in PBMCs", "setting": "[6]", "value": 24, "unit": "h"}, {"measurement": "peak intracellular concentration in PBMCs", "setting": "[7]", "value": "4215 [3630–7,150] fmols/10^6 cells"}, {"measurement": "time of peak in PBMCs", "setting": "[7]", "value": 4, "unit": "h"}]}
{"smiles": "C[C@@H](Cn1cnc2c(N)ncnc21)OCP(=O)(O)OP(=O)(O)OP(=O)(O)O", "note": "[TFV-DP]", "values": [{"measurement": "median residual level in PBMCs at time of SHIV challenge", "setting": "[4]; +2h arm", "value": "< LLOQ; also recorded: below the limit of detection"}, {"measurement": "median residual level in PBMCs at time of SHIV challenge", "setting": "[4]; +6h arm", "value": "< LLOQ; also recorded: below the limit of detection"}, {"measurement": "median intracellular level in rectal tissue", "setting": "[1]; macaques, 24h after single oral dose", "value": "10,600 fmols/mg"}, {"measurement": "median intracellular level in rectal tissue", "setting": "[5]; 24h after single Genvoya tablet", "value": "17,100 fmols/mg of tissue"}, {"measurement": "peak intracellular concentration in PBMCs", "setting": "[6]", "value": "746 [509–1828] fmols/10^6 cells"}, {"measurement": "time of peak in PBMCs", "setting": "[6]", "value": 24, "unit": "h"}, {"measurement": "peak intracellular concentration in PBMCs", "setting": "[7]", "value": "299 [121–523] fmols/10^6 cells"}, {"measurement": "time of peak in PBMCs", "setting": "[7]", "value": 4, "unit": "h"}]}
